# Results from different studies.
# Protocols differ between the studies behind these lines.
# Organism: Streptococcus pneumoniae
# Read-out: microbial growth
SMILES,assay,test system,quantity,result
CC(C)CCCCCCCCCCCCCCCc1cc(O)cc(O)c1,,,IC50,70 µM
CNC(=O)Oc1c2c(c(O)c3cc(CN4CCC4)ccc13)C(=O)C1=C(O)[C@]3(O)C(=O)C(C(N)=O)=C(O)[C@@H](N(C)C)[C@@H]3C[C@@H]1C2,broth dilution,ATCC49619,MIC,0.5 µg/mL
CN[C@H](CC(C)C)C(=O)N[C@H]1C(=O)N[C@@H](CC(N)=O)C(=O)N[C@H]2C(=O)N[C@H]3C(=O)N[C@H](C(=O)N[C@H](C(=O)O)c4cc(O)cc(O)c4-c4cc3ccc4O)[C@H](O)c3ccc(c(Cl)c3)Oc3cc2cc(c3O[C@@H]2O[C@H](CO)[C@@H](O)[C@H](O)[C@H]2O[C@H]2C[C@](C)(N)[C@H](O)[C@H](C)O2)Oc2ccc(cc2Cl)[C@H]1O,,,MIC,0.12 µg/mL
COc1ccc2cc1Oc1cc(ccc1OC)CCC(N[C@@H]1CCCc3ccccc31)CCCC2 (some centres unmarked),broth dilution,,MIC,> 100 µg/mL
CCCCCCCCCCCCCCCCCc1cc(O)cc(O)c1,,,IC50,> 200 µM
CCCCCCCCCCCCCCCC(=O)NS(=O)(=O)Oc1ccc(CCNC(=O)OC(C)(C)C)cc1,broth dilution,R6,MIC,50 µg/mL
CN[C@@H]1[C@H](O)[C@H](NC)[C@H]2O[C@@]3(O)C(=O)C[C@@H](C)O[C@H]3O[C@@H]2[C@H]1O,broth dilution,DAW27,MIC,25 µg/mL
C[C@H]1COCCN1c1nc(NCc2cccnc2C(F)(F)F)c2cccnc2n1,broth dilution,,MIC,32 to 64 µg/mL
